Data set [1] addresses T1, Arachidonate 5-lipoxygenase-activating protein (Homo sapiens, UniProt P20292).
T1 sequence (P20292 whole entry): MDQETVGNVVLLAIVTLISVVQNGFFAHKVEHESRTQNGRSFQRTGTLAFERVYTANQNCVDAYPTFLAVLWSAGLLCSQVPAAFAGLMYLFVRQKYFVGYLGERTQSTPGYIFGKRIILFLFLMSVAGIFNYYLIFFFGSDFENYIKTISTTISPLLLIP
Kind of data set: Binding affinity to FLAP in human PMN derived membrane. The data set is classed as cell membranes. An outline of the steps:
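FLAP binding measured in membranes derived from human polymorphonuclear leukocytes (PMN). IC50 values are the average of n ≥ 3.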

The nature of data set [2]: Inhibition of LTB4 production in calcium ionophore A23187 treated human leukocytes. Conditions: Leukocyte. The data set is classed as functional, cell-based. Summed up: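 Human leukocytes challenged with calcium ionophore; LTB4 produced by the cells was measured. IC50 is the average of n ≥ 3.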
Data set [3] concerns Blood. As to the kind of experiment: Inhibition of LTB4 production in calcium ionophore treated A23187 human whole blood after 15 mins. The data set is classed as functional, tissue-based. The following applies: 0.25 h.
Data set [4] concerns the target Cytochrome P450 2C9 (Homo sapiens, UniProt P11712). As to the kind of experiment: Inhibition of CYP2C9. The data set is classed as ADME.
The target of data set [5] is CYP2C9 (Homo sapiens, UniProt P11712). Kind of data set: Inhibition of CYP2C9 at 10 uM. The data set is classed as ADME.
Chain of CYP2C9 (P11712 whole entry): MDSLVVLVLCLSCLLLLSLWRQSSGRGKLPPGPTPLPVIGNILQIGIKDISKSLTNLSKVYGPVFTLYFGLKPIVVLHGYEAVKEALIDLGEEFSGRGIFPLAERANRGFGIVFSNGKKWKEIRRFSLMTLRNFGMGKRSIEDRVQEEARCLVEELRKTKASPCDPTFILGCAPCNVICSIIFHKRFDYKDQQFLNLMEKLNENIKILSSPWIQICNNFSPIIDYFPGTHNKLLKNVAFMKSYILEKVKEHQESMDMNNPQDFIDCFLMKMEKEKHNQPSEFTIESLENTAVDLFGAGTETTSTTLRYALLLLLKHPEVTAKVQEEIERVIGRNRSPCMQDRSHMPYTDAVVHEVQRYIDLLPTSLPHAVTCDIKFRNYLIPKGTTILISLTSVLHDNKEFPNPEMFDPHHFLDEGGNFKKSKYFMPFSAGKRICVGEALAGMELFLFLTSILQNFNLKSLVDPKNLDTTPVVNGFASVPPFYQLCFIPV
Data set [6] deals with CYP3A4 (Homo sapiens, UniProt P08684). As to the kind of experiment: Inhibition of CYP3A4 at 10 uM. The data set is classed as ADME.
Chain of CYP3A4 (P08684 whole entry): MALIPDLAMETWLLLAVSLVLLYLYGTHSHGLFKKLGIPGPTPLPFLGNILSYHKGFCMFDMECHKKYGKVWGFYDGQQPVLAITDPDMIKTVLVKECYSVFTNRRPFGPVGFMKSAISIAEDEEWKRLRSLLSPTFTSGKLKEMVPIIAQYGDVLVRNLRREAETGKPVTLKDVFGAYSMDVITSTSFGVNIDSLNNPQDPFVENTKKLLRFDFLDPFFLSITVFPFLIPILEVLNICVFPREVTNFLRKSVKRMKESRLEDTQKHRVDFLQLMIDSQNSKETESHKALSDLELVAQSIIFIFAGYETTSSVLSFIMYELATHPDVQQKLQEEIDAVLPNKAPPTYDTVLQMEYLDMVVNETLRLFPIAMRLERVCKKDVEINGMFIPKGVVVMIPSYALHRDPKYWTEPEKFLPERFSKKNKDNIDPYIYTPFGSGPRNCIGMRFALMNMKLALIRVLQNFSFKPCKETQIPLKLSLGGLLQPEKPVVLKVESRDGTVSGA
The nature of data set [7]: Bioavailability in rat at 10 mg/kg. The data set is classed as ADME, organism-based. The following applies: in vivo. An outline of the steps: (§1)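 Rat, oral dosing at 10 mg/kg given as the sodium carboxylate salt. Read-outs: F, clearance, Cmax, AUC and half-life.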
Data set [8] in a line: Clearance in rat at 10 mg/kg, po. The data set is classed as ADME, organism-based. Further details: dose 10 mg/kg, route oral. The following applies: in vivo. An outline of the steps: as §1
Data set [9] in a line: Cmax in rat at 10 mg/kg, po. Conditions: in vivo. The data set is classed as ADME, organism-based. Further details: dose 10 mg/kg, route oral. An outline of the steps: as §1
Data set [10] is described as follows: AUC in rat at 10 mg/kg, po. The data set is classed as ADME, organism-based. Also noted: dose 10 mg/kg, route oral. Conditions: plasma. Summed up:
as §1

One may read the IC50 as the concentration that gives 50% inhibition. Broadly, the inhibition is how much of the control response was suppressed. A lower inhibition goes with a response near the control. Broadly, the bioavailability is the share of a dose that reaches the circulation, judged against a reference dose that is usually intravenous. A higher bioavailability goes with much systemic uptake. Usually CL/F stands for clearance divided by bioavailability, as obtained after extravascular dosing. Broadly, the Cmax is the maximum level reached in the sampled fluid or tissue. In general, AUC refers to the area under the concentration-time curve, a measure of exposure. Read a low AUC as less exposure.

Chain of Cytochrome P450 2C9 (P11712 whole entry): as the sequence (P11712 whole entry) above

On to `CC(C)(C)Sc1c(CC(C)(C)C(=O)O)n(Cc2ccc(Cl)cc2)c2ccc(OC[C@@H]3CCCN3S(C)(=O)=O)cc12`, for which the IC50 in data set [1] was 441 nM; in data set [2], 30 nM; in data set [3], 4300 nM.
Consider `CC(C)(C)Sc1c(CC(C)(C)C(=O)O)n(Cc2ccc(Cl)cc2)c2ccc(OC[C@@H]3CCCN3)cc12`, for which the IC50 was above 10000 nM in data set [1] and 2780 nM in [2].
As for `CC(C)(C)Sc1c(CC(C)(C)C(=O)O)n(Cc2ccc(Cl)cc2)c2ccc(OCC(O)c3ccc(F)cc3)cc12` (stereo not drawn), the IC50 turned out to be 19 nM in [1], 7 nM in [2] and 469 nM in data set [3].
The matching figures for `CC(=O)N1c2ccccc2C[C@H]1COc1ccc2c(c1)c(SC(C)(C)C)c(CC(C)(C)C(=O)O)n2Cc1ccc(-c2ccc(F)cn2)cc1`: 1.7 nM, 0.5 nM and 235 nM.
As to `CC(C)(C)OC(=O)N1c2ccccc2C[C@H]1COc1ccc2c(c1)c(SC(C)(C)C)c(CC(C)(C)C(=O)O)n2Cc1ccc(Cl)cc1`, the half-maximal inhibitory concentration (IC50) was 1100 nM in data set [1] and 106 nM in data set [2].
As to `CC(=O)N1c2ccccc2C[C@H]1COc1ccc2c(c1)c(C(=O)c1ccccc1)c(CC(C)(C)C(=O)O)n2Cc1ccc(Cl)cc1`, the IC50 was above 10000 nM in data set [1], 263 nM in data set [2] and 63100 nM in data set [3].
As to `CC(C)(C)Sc1c(CC(C)(C)C(=O)O)n(Cc2ccc(Cl)cc2)c2ccc(OC[C@@H]3Cc4ccccc4N3)cc12`, the IC50 in data set [1] is 85 nM; in [2] it was 4.1 nM; in [3], 1430 nM.
For `CC(C)C(=O)N1CCC[C@H]1COc1ccc2c(c1)c(SC(C)(C)C)c(CC(C)(C)C(=O)O)n2Cc1ccc(Cl)cc1`, the IC50 in [1] turned out to be 186 nM; in data set [2], 51 nM; in [3], 5660 nM.
Take `COc1ccc(-c2ccc(Cn3c(CC(C)(C)C(=O)O)c(SC(C)(C)C)c4cc(OC[C@@H]5Cc6ccccc6N5C(C)=O)ccc43)cc2)nn1`: the 50% inhibitory concentration (IC50) in data set [1] was determined as 3.2 nM; in [2] it was 12.6 nM; in data set [3], 1110 nM.
The matching figures for `CC(C)(C)OC(=O)N1c2ccccc2C[C@@H]1COc1ccc2c(c1)c(SC(C)(C)C)c(CC(C)(C)C(=O)O)n2Cc1ccc(Cl)cc1`: above 10000 nM, 102 nM and 12300 nM.
The matching figures for `CC(=O)N1c2ccccc2C[C@H]1COc1ccc2c(c1)c(S(=O)(=O)C(C)(C)C)c(CC(C)(C)C(=O)O)n2Cc1ccc(Cl)cc1`: 4.5 nM, 19 nM and 1740 nM.
The matching figures for `CC(C)(C)Sc1c(CC(C)(C)C(=O)O)n(Cc2ccc(Cl)cc2)c2ccc(OCC(N)=O)cc12`: 38 nM, 28 nM and 2140 nM.
In the case of `CC(C)(C)Sc1c(CC(C)(C)C(=O)O)n(Cc2ccc(Cl)cc2)c2ccc(OCc3ccc4ccccc4n3)cc12` [QUIFLAPON], the IC50 in [4] was 500 nM.
For the compound `CC(C)(C)Sc1c(CC(C)(C)C(=O)O)n(Cc2ccc(Cl)cc2)c2ccc(OCC(=O)c3ccc(F)cc3)cc12`, the IC50 in data set [1] was 13 nM; in [2] it was 769 nM; in [3] it was 11800 nM.
The matching figures for `CC(=O)N[C@H](COc1ccc2c(c1)c(SC(C)(C)C)c(CC(C)(C)C(=O)O)n2Cc1ccc(Cl)cc1)c1ccccc1`: 581 nM, 72 nM and 23100 nM.
For the compound `CC(C)(C)Sc1c(CC(C)(C)C(=O)O)n(Cc2ccc(Cl)cc2)c2ccc(OC[C@@H]3CCC(=O)N3)cc12`, the IC50 in data set [1] was 616 nM; in data set [2], 108 nM; in [3], 9020 nM.
The matching figures for `CCC(=O)N1CCC[C@H]1COc1ccc2c(c1)c(SC(C)(C)C)c(CC(C)(C)C(=O)O)n2Cc1ccc(Cl)cc1`: 4 nM, 1.5 nM and 307 nM.
The matching figures for `CC(=O)N1c2ccccc2C[C@H]1COc1ccc2c(c1)c(C(=O)C(C)C)c(CC(C)(C)C(=O)O)n2Cc1ccc(Cl)cc1`: 20.6 nM, 20.6 nM and 4900 nM.
As for `CC(C)(C)Sc1c(CC(C)(C)C(=O)O)n(Cc2ccc(Cl)cc2)c2ccc(OC[C@@H]3CCCN3C(=O)c3ccccc3)cc12`, the IC50 in data set [1] is 1340 nM; in [2], 110 nM; in data set [3], 22300 nM.
For `CC(=O)N1c2ccccc2C[C@H]1COc1ccc2c(c1)c([S+]([O-])C(C)(C)C)c(CC(C)(C)C(=O)O)n2Cc1ccc(Cl)cc1` (stereo partly drawn), in that order: 74 nM, 335 nM and 23200 nM.
On to `COc1nc(-c2ccc(Cn3c(CC(C)(C)C(=O)O)c(SC(C)(C)C)c4cc(OC[C@@H]5Cc6ccccc6N5C(C)=O)ccc43)cc2)cs1`, for which the IC50 in data set [1] was determined as 2.5 nM; in data set [2], 0.6 nM; in [3], 573 nM.
Take `CC(=O)N1c2ccccc2C[C@H]1COc1ccc2c(c1)c(Cc1ccccc1)c(CC(C)(C)C(=O)O)n2Cc1ccc(Cl)cc1`: the IC50 in data set [1] was 15.2 nM; in data set [2] it was 1.5 nM; in data set [3], 428 nM. The inhibition at 10 µM in data set [5] and in data set [6] was above 80% throughout.
`CC(=O)N1c2ccccc2C[C@H]1COc1ccc2c(c1)c(SC(C)(C)C)c(CC(C)(C)C(=O)O)n2Cc1ccc(Cl)cc1`: the IC50 in data set [1] is 1.4 nM; in data set [2], 0.5 nM; in [3], 169 nM. The inhibition at 10 µM in data set [5] turned out to be 96%; in data set [6], 80%. The same compound came in with a bioavailability in data set [7] of 11%. This compound registered a CL/F in [8] of 25 mL/min/kg. The same compound returned a Cmax in [9] of 270 nM.
Regarding `COc1ccc(-c2ccc(Cn3c(CC(C)(C)C(=O)O)c(SC(C)(C)C)c4cc(OC[C@@H]5Cc6ccccc6N5C(C)=O)ccc43)cc2)cn1`, the IC50 in data set [1] came out at 9.3 nM; in data set [2] it was 1.8 nM; in [3] it was 276 nM.
`CC(=O)N1c2ccccc2C[C@H]1COc1ccc2c(c1)c(C(=O)C(C)(C)C)c(CC(C)(C)C(=O)[O-])n2Cc1ccc(Cl)cc1.[Na+]` showed a bioavailability in data set [7] of 7%. Also, the Cmax in data set [9] was 270 nM.
For `CC(C)(C)OC(=O)N1CCC[C@H]1COc1ccc2c(c1)c(SC(C)(C)C)c(CC(C)(C)C(=O)O)n2Cc1ccc(Cl)cc1`, the IC50 came to 1110 nM in data set [1], 29 nM in data set [2] and 17200 nM in data set [3].
For the compound `CC(=O)N1c2ccccc2C[C@H]1COc1ccc2c(c1)cc(CC(C)(C)C(=O)O)n2Cc1ccc(Cl)cc1`, the IC50 worked out at 218 nM in data set [1], 12.9 nM in [2] and 31500 nM in data set [3].
As to `CC(C)(C)Sc1c(CC(C)(C)C(=O)O)n(Cc2ccc(Cl)cc2)c2ccc(OC[C@@H]3CCCN3C(=O)C3CC3)cc12`, the IC50 in data set [1] is 50 nM; in [2] it was 8 nM; in [3] it was 885 nM.
The matching figures for `CC(C)(C)OC(=O)N1CCC[C@@H]1COc1ccc2c(c1)c(SC(C)(C)C)c(CC(C)(C)C(=O)O)n2Cc1ccc(Cl)cc1`: 1810 nM, 193 nM and 67800 nM.
As for `CC(=O)N1c2ccccc2C[C@H]1COc1ccc2c(c1)c(CC(C)C)c(CC(C)(C)C(=O)O)n2Cc1ccc(Cl)cc1`, the values for the IC50 in [1], in data set [2] and in data set [3] were 35 nM, 0.5 nM and 200 nM, respectively. Further, the inhibition at 10 µM in data set [5] and in [6] was above 80% each time.
Regarding `COc1ccc(-c2ccc(Cn3c(CC(C)(C)C(=O)O)c(SC(C)(C)C)c4cc(OC[C@@H]5Cc6ccccc6N5C(C)=O)ccc43)cc2)nc1`, the IC50 came out at 3.8 nM in data set [1], 0.5 nM in data set [2] and 373 nM in data set [3].
In the case of `CC(=O)N1c2ccccc2C[C@H]1COc1ccc2c(c1)c(CCC(C)(C)C)c(CC(C)(C)C(=O)O)n2Cc1ccc(Cl)cc1`, the results for the IC50 in data set [1], in data set [2] and in data set [3] were 4.7 nM, 4.2 nM and 405 nM, respectively. Also, the inhibition at 10 µM in [5] and in data set [6] was above 80% throughout.
On to `CC(=O)N1c2ccccc2C[C@H]1COc1ccc2c(c1)c(C(=O)C(C)(C)C)c(CC(C)(C)C(=O)O)n2Cc1ccc(Cl)cc1`, for which the figures for the IC50 in data set [1], in data set [2] and in data set [3] were 19 nM, 1.3 nM and 521 nM, respectively.
Regarding `CC(=O)N1CCC[C@H]1COc1ccc2c(c1)c(SC(C)(C)C)c(CC(C)(C)C(=O)O)n2Cc1ccc(Cl)cc1`, the IC50 is 6 nM in data set [1], 16 nM in [2] and 403 nM in data set [3]. Further, the figures for the inhibition at 10 µM in [5] and in [6] were 93% and 64%, respectively. Also, in [7], the bioavailability was found to be 10%. In [10], this compound showed an AUC of 1200 ng·h/mL. In data set [8], this compound came in with a CL/F of 20 mL/min/kg.
